Only some compounds are listed: those with a hit (about 4.6% of all), similar ones and a draw of the others.
p47phox inh = p47phox/p22phox peptide binding inhibitors, primary screen, biochemical, uHTS, NADPH oxidase regulatory subunit | Neutrophil cytosol factor 1 (Homo sapiens), P14598 | fluorescence polarization, 2 h | inhibition, % at 24.7 µM | 220,000 tested, 0.53% active;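 active = inhibition above about 30%, limit read from the data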
RAM network inh = inhibitors of the yeast RAM network, primary screen, dse1pr::URA3 reporter, 5-FOA selection; S. cerevisiae dse1pr::URA3 reporter, 5-FOA growth OD615, 2 d; analog-sensitive cbk1-as2 kinase mutant strain; inhibition, % at 50 µM; 190,000 tested, 1.8% active; AID 868, 2007;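 active = inhibition above a set limit, 3 SD over mean compound inhibition, cut at about 8.4% in these data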;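 note: inhibition rescues growth on 5-FOA so higher OD means more RAM inhibition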
Hck Nef HTS = inhibitors of Nef-activated human Hck kinase, primary screen, biochemical, Z-Lyte FRET, 384-well, Hck-YEEI. Tyrosine-protein kinase HCK (Homo sapiens), P08631. 220,000 tested, 0.68% active. inhibition, % at 20 µM. Recombinant Hck-YEEI plus Nef, Z-Lyte FRET kinase assay. AID 463187, 2010;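 active = Hck-Nef kinase inhibition above about 50%, limit read from the data; inactive = inhibition below that limit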
Target sequence (P08631 whole entry, looked up): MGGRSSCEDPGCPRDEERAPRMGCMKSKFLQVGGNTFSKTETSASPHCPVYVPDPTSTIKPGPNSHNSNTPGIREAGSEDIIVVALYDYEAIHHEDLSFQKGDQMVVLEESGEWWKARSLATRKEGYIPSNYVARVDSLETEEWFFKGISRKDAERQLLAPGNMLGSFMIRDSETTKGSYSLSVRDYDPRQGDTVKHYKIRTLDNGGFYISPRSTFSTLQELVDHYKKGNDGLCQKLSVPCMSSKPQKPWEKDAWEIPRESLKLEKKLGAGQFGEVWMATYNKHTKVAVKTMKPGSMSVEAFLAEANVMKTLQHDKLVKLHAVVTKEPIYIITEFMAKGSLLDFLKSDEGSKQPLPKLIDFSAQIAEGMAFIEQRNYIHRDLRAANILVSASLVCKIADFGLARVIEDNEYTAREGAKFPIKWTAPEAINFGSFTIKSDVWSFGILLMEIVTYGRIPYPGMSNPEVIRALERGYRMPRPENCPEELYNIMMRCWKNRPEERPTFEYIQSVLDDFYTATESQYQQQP
Arbovirus anti = antivirals against arbovirus infection, primary screen, cell-based, full library, 10K replicate subset; 200,000 tested, 0.37% active; arbovirus infection cell-based antiviral screen; inhibition, % at 10 µM; in the data active = inhibition above about 30%
WT yeast gro inh = growth inhibition of WT strain, primary screen, mitochondrial fusion inhibitor project, WT and mutant strains, chemical genetic | mitochondrial fusion phenotypic screen | 190,000 tested, 2.1% active | inhibition, % at 10 µM; in the data active = inhibition above about 58%; tested in S. cerevisiae
Calb biofilm kill = clotrimazole potentiators killing C. albicans biofilm, primary screen, 4-compound mixtures | AID 1242, 2008 | C. albicans biofilm persisters + clotrimazole, fluorescence viability; primary screen in compound mixtures of four per well | inhibition, % at 7.6 µM | 120,000 tested, 0.02% active;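 active = inhibition above 30.3% in the primary screen of four-compound pools, then above 30% when the compound was retested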;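 note: compounds exposed to preformed 24 h biofilms for 48 h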
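Test system: C. albicans biofilms. Buffer or medium: RPMI/MOPS medium, pH 7.0. Timing: 48 h compound exposure at 37 °C. Technique: Alamar Blue fluorescence. Evaluation: percent inhibition of biofilm viability.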
Hck-Nef confirm = retest of Hck:Nef kinase inhibitor hits, confirmation, biochemical, Z-Lyte FRET, 384-well, p-Tyr peptide counterscreen; shares compounds with Hck Nef HTS; Recombinant Hck-YEEI:Nef, Z-Lyte FRET kinase assay; calls only at 10 µM; 1,300 tested, 28% active;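 active = average inhibition of at least 50%, with Z-scores no higher than 3 in both the phospho-tyrosine peptide and fluorescence counterscreens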
Of the large screens only hits and unclear results are named; the others gave an inactive call (follow-up assays come after a bar, where shown).

CCCn1c(=NC(=O)c2ccco2)c(C(=O)OCC)cc2c(=O)n3ccccc3nc21	Hck Nef HTS 63 (no result: Calb biofilm kill) | Hck-Nef confirm inactive
COc1ccc(CCNC(=O)Cn2c(=O)n(-c3ccc(C)c(F)c3)c(=O)c3sccc32)cc1OC	none
O=C(COc1ccc(/C=N/NC(=O)c2cc3ccccc3o2)cc1Br)Nc1ccccc1	p47phox inh 38, Hck Nef HTS 79 (no result: Calb biofilm kill) | Hck-Nef confirm active
COc1ccc(C2=CC(=O)C=CC2=O)cc1	p47phox inh 58, Hck Nef HTS 70 (no result: RAM network inh, Arbovirus anti, WT yeast gro inh)
CCN1CCN(Cc2ccc(NC(=O)c3ccc(C)c(NC(=O)c4ccno4)c3)cc2C(F)(F)F)CC1	Hck Nef HTS 101 (no result: RAM network inh, Arbovirus anti, WT yeast gro inh) | Hck-Nef confirm active
Cc1ccc(S(=O)(=O)NCC(=O)OCc2csc(-c3ccccc3)n2)cc1	none
CCCCc1ccc(NC(=S)NCCN2CCOCC2)cc1	none
Cc1ccc(S(=O)(=O)N2CCCC2C(=O)O)cc1 (centres undefined)	none (no result: Calb biofilm kill)
CC(/C=C/c1ccccc1)NC(N)=O (centres undefined)	none (no result: Calb biofilm kill)
CCCC1(c2ccccc2)NC(=O)N(CC(=O)Nc2cc(S(=O)(=O)N3CCOCC3)ccc2Cl)C1=O (centres undefined)	none
COC(=O)c1ccccc1NC(=O)N1CCN(Cc2ccco2)CC1	Hck Nef HTS 64 | Hck-Nef confirm inactive
O=C1COc2ccc(-c3csc(NCC4CCCO4)n3)cc2N1 (centres undefined)	none (no result: Calb biofilm kill)
CC1=NOC(=O)/C1=C\c1ccc(-c2ccc(Br)cc2C(=O)O)o1	none
CCn1c(SCc2nc3ccccc3c(=O)[nH]2)nnc1C(C)NC(=O)c1ccccc1F (centres undefined)	none
COc1ccc(-c2oc3ncnc(NCCN4CCOCC4)c3c2-c2ccc(OC)cc2)cc1	Hck Nef HTS 66 (no result: p47phox inh, Calb biofilm kill) | Hck-Nef confirm active
CCN=C1S/C(=C\c2ccc(-c3cccc(C(=O)O)c3)o2)C(=O)N1CC	Arbovirus anti 41
NNC(=O)c1ccc(COc2ccc3c(c2)CCC3)cc1	none
CCCCCCCCCCCCS(=O)(=O)CCC(=O)O	none (no result: RAM network inh, Arbovirus anti, WT yeast gro inh)
C=CCSc1nnc(NC(=O)c2nc(SCC)ncc2Cl)s1	RAM network inh 8.4 (no result: Calb biofilm kill)
Nc1ncnc2oc(-c3ccco3)c(-c3ccco3)c12	Hck Nef HTS 71 (no result: Calb biofilm kill) | Hck-Nef confirm active
CCN(CC)c1ccc(/C=N/N2CCN(Cc3ccccc3)CC2)cc1	Hck Nef HTS 57 | Hck-Nef confirm inactive
Cn1c(C(=O)NCc2ccccc2)cc2oc3ccccc3c21	p47phox inh 31.3 (no result: Calb biofilm kill)
Cc1[nH][nH]c(=O)c1C(c1c(C)[nH][nH]c1=O)c1cn(C)c2ccccc12	Hck Nef HTS 92 | Hck-Nef confirm active
Cc1ccc(-c2nn(-c3ccccc3)cc2/C=C2\SC(=S)N(CC(=O)O)C2=O)cc1	Hck Nef HTS 58 (no result: RAM network inh, Arbovirus anti, WT yeast gro inh) | Hck-Nef confirm inactive
NC(=S)n1[nH]c(-c2ccc([N+](=O)[O-])cc2)c(N=Nc2cccc([N+](=O)[O-])c2)c1=O	Hck Nef HTS 76 | Hck-Nef confirm active
CN1/C(=C\C(=O)Nc2ccc(F)cc2)C(C)(C)c2ccccc21	WT yeast gro inh 74
O=C(O)/C=C/C(=O)NC1CCC(CC2CCC(NC(=O)/C=C/C(=O)O)CC2)CC1 (centres undefined)	none
COc1ccc(-c2oc3ncnc(NCCCN4CCOCC4)c3c2-c2ccc(OC)cc2)cc1	Hck Nef HTS 94 (no result: Calb biofilm kill) | Hck-Nef confirm active
CC1=NOC(=O)/C1=C\c1ccc(-c2ccc(Br)cc2)o1	p47phox inh 44, Hck Nef HTS 113, WT yeast gro inh 75 | Hck-Nef confirm inactive
O=C(NC(=O)c1ccc(Cl)cc1)Nc1ccc(-c2cnco2)cc1	Hck Nef HTS 60 (no result: RAM network inh, Arbovirus anti, WT yeast gro inh) | Hck-Nef confirm inactive
CCC(=Nc1ccccc1)C1=C(O)CC(C)(C)CC1=O	none
Cc1cc(C)c2nc(-c3ccccn3)cc(C(=O)Nc3ccc(S(=O)(=O)Nc4onc(C)c4C)cc3)c2c1	Hck Nef HTS 71 | Hck-Nef confirm active
N#Cc1c(NC(=O)/C=C/c2ccco2)sc2c1CCCC2	none
CCOc1ccc2nc(SCC(=O)NCc3ccc(OC)c(OC)c3)[nH]c2c1	none
O=C(O)c1ccccc1/C=N/NC(=O)c1cc(-c2ccco2)nc2ccccc12	Hck Nef HTS 71 (no result: RAM network inh, Arbovirus anti, WT yeast gro inh) | Hck-Nef confirm active
COc1cc(OC)cc(C(=O)N=c2sc3ccccc3n2C)c1	Hck Nef HTS 81 | Hck-Nef confirm inactive
COc1ccc(C(=O)OCC(=O)NCc2ccco2)cc1S(=O)(=O)N1CCN(c2cccc(Cl)c2)CC1	none (no result: Calb biofilm kill)
Cc1ccc(S(=O)(=O)NNC2CC(=O)N(c3ccc(Br)cc3)C2=O)cc1 (centres undefined)	none
CCOC(=O)c1sc(NC(=O)COC(=O)CNC(=O)C2CCCCC2)c(C(=O)OCC)c1C	none
CCOc1cc(/C=C2\SC(=Nc3ccccc3)N(c3ccccc3)C2=O)ccc1OCC(=O)O	none
Cc1ccc(/C(O)=C2\C(=O)C(=O)N(CC(C)O)C2c2ccc(N(C)C)cc2)cc1 (centres undefined)	none (no result: Calb biofilm kill)
Cc1ccc(N=Cc2cc(Cc3ccccc3Cl)cc([N+](=O)[O-])c2O)c(O)c1	Hck Nef HTS 56 | Hck-Nef confirm inactive
O=C(Nc1sc2c(c1C(=O)O)CCCCC2)c1ccccc1	Arbovirus anti 69
CC(C)OP(=O)(OC(C)C)/C(C=O)=N\Nc1ccc([N+](=O)[O-])cc1	none (no result: RAM network inh, Arbovirus anti, WT yeast gro inh)
C=CCn1c(SCC(=O)Nc2ccc(-c3nc4ccc(C)cc4s3)cc2)nnc1-c1ccccc1	Hck Nef HTS 78 | Hck-Nef confirm active
COC(=O)CSc1nc(N)c2c3c(sc2n1)C(c1ccccc1)SC(c1ccccc1)C3 (centres undefined)	WT yeast gro inh 66.9
Cc1cccc(-n2ncc3c(N)ncnc32)c1	none (no result: Calb biofilm kill)
Cc1ccc(-c2nn3c(C)nnc3s2)cc1NC(=O)c1ccc(-c2ccc(Cl)cc2Cl)o1	Hck Nef HTS 50 | Hck-Nef confirm active
CC1(C)CC(Cc2nc(=S)[nH][nH]2)C(=O)O1 (centres undefined)	none
O=C(CSc1nnc2scc(-c3ccc(Cl)cc3)n12)NCc1ccc2c(c1)OCO2	none (no result: Calb biofilm kill)
COc1ccc(C(c2c(C)[nH]n(C(N)=S)c2=O)C(C#N)C#N)cc1 (centres undefined)	none
Cc1ccc(S(=O)(=O)Nc2ccc(O)c(Sc3ncn[nH]3)c2)cc1	none
CCOc1ccc(S(=O)(=O)Nc2ccccc2C(=O)Nc2ccccc2N2CCOCC2)cc1	RAM network inh 8.8 (no result: Calb biofilm kill)
O=C(NC1CCCCCC1)c1cccnc1Sc1ccccc1	none
